Measurements published in ChEMBL document CHEMBL3085730, “Skeletal hybridization and PfRIO-2 kinase modeling for synthesis of α-pyrone analogs as anti-malarial agent” (Eur J Med Chem, 2013).
Activity calls are given as the source filed them. The calls are words filed in the database; no cut-off is given here.

Columns and labels:
Plasmodium falciparum [1] = experiment: Antimalarial activity against ring-stage Plasmodium falciparum 3D7 assessed as schizonticidal activity after 42 hrs; format: functional, organism-based; details: 3D7, 42 h
How it was run: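 Ring-stage P. falciparum 3D7-parasitised cells exposed to compound for 42 h. Blood smears scored for maturation of rings into trophozoites and schizonts. IC50 derived from schizont inhibition by regression analysis.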

Plasmodium falciparum [2] = experiment: Parasitocidal activity against ring-stage Plasmodium falciparum 3D7 assessed as minimum killing concentration incubated for 42 hrs followed by compound washout measured 72 hrs post infection in hematocrit; format: functional
How it was run: (§1)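 After drug exposure, compound removed and cultures washed 3 times with Albumax II-free RPMI-1640. Cultures then incubated a further 72 h in complete medium with fresh hematocrit. RBCs containing viable parasite counted on thin smear to class inhibition as parasitostatic or parasitocidal.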

Plasmodium falciparum [3] = experiment: Parasitostatic activity against ring-stage Plasmodium falciparum 3D7 assessed as minimum killing concentration incubated for 42 hrs followed by compound washout measured 72 hrs post infection in hematocrit; format: functional, organism-based; how it was run: as §1
Plasmodium falciparum [4] = experiment: Antimalarial activity against Plasmodium falciparum 3D7 assessed as intracellular ROS generation relative to untreated control; format: functional
How it was run: (§2)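 Parasite cultures treated with a sub-lethal concentration of compound. Intracellular ROS measured with the fluorescent probe 2',7'-dichlorofluorescein diacetate. Lipid peroxidation measured by a previously described method. Each index expressed as fold change ± SD versus untreated culture.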

Plasmodium falciparum [5] = experiment: Antimalarial activity against Plasmodium falciparum 3D7 assessed as lipid peroxidation after 48 hrs by spectrophotometry relative to untreated control; format: functional; how it was run: as §2

SMILES	IC50 (Plasmodium falciparum [1]) [nM]	Activity (Plasmodium falciparum [2]) [µM]	Activity (Plasmodium falciparum [3])	fold change (FC) (Plasmodium falciparum [4])	fold change (FC) (Plasmodium falciparum [5])
Cc1ccc(NC(=O)c2c(O)cc(-c3ccccc3)oc2=O)cc1	1420	38.9			
COc1ccc(-c2cc(N3CCN(C)CC3)c(C(=O)Nc3ccc(O)cc3)c(=O)o2)cc1	1570		inactive	1.99	4.88
O=C(Nc1ccc(Br)cc1)c1c(N2CCCCC2)cc(-c2ccccc2)oc1=O	337	0.21		1.87	4.49
O=C(Nc1ccc(O)cc1)c1c(N2CCCCC2)cc(-c2ccccc2)oc1=O	765	1.99		1.2	9.03
Cc1ccc(NC(=O)c2c(N3CCCCC3)cc(-c3ccccc3)oc2=O)cc1	859	1		1.66	11.03
O=C(Nc1ccc(F)cc1)c1c(O)cc(-c2ccccc2)oc1=O	900	2.39			
O=C(Nc1ccc(Br)cc1)c1c(O)cc(-c2ccccc2)oc1=O	750	3.9			
